Measurements: PMC9161413 (ACS Omega, 2022)

Columns and labels:
[1] = system: MDA-MB-231 cells; assay: Cell internalization, cytofluorimetric assay, MDA-MB-231; type: cell-based, human; conditions: 24 h, 5 μM
In short: (§1)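 K562 cells (RPMI-1640, 5% FBS, 37 °C, 5% CO2) and MDA-MB-231 cells (DMEM with 4500 mg/L glucose, 10% FBS, 37 °C, 10% CO2) were treated 24 h at 5 μM. Flow cytometry detected the compound's intrinsic fluorescence (λexc 405 nm, λem 421 nm). Read-out was the percentage of cells above the untreated autofluorescence threshold; at least three independent experiments.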

[2] = system: ERK1/2 phosphorylation; assay: ERK1/2 phosphorylation in L929 cells, western blot; type: cell-based, murine; conditions: 24 h, 5 μM
In short: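 Subconfluent L929 cells were exposed 24 h at 5 μM in serum-free medium. Cells were lysed in RIPA with PMSF, orthovanadate and protease inhibitors, and 40–60 μg protein was resolved on 4–12 Bis-Tris gels onto PVDF. Blots were probed overnight at 4 °C for phospho- and total ERK1/2 (vinculin loading control), with fluorescent secondaries and infrared imaging. Phospho-signal was normalised to total protein; three independent experiments; one-way ANOVA with Tukey test.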

[3] = system: VEGFR-1; conditions: read-out: IC50 VEGFR-1; cited from earlier work
[4] = system: FGFR-2; conditions: read-out: IC50 FGFR-2; cited from earlier work
[5] = system: PDGFR-α; conditions: read-out: IC50 PDGFR-α; cited from earlier work
[6] = system: L929 cells; assay: Inhibition of cell proliferation, MTT assay; type: cell-based, murine; conditions: 24 h, 1–10 μM
[7] = system: N-Cadherin expression; assay: N-cadherin expression in L929 cells, western blot; type: cell-based, murine; conditions: 24 h, 5 μM, compared to untreated cells
In short: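 L929 cells (subconfluent, serum-free medium) were treated 24 h at 5 μM. RIPA lysates containing phosphatase/protease inhibitors (40–60 μg protein) were separated on 4–12 Bis-Tris gels and blotted to PVDF. N-cadherin antibody was applied overnight at 4 °C, with vinculin as loading control and infrared fluorescence detection. Densitometry was normalised to total protein and expressed as percent of untreated cells; three independent experiments; ANOVA with Newman–Keuls test.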

[8] = system: VEGFR-3; conditions: read-out: IC50 VEGFR-3; cited from earlier work
[9] = system: K562 cells; assay: Cell internalization, cytofluorimetric assay, K562; type: cell-based, human; conditions: 24 h, 5 μM
In short: as §1

[10] = system: FGFR-3; conditions: read-out: IC50 FGFR-3; cited from earlier work
[11] = system: PDGFR-β; conditions: read-out: IC50 PDGFR-β; cited from earlier work

Compound | internalization / cell fluorescence (in words) [1] | inhibition of ERK1/2 phosphorylation (in words) [2] | IC50 [3] | IC50 [4] | IC50 [5] | antiproliferative / cytostatic effect (in words) [6] | inhibition of N-Cad expression (in words) [7] | IC50 [8] | internalization / cell fluorescence (in words) [9] | IC50 [10] | IC50 [11]
COC(=O)c1ccc2c(c1)NC(=O)/C2=C(\Nc1ccc(N(C)C(=O)CN2CCN(C)CC2)cc1)c1ccccc1 [nintedanib] | efficiently internalized | efficiently inhibits | 34 nM | 37 nM | 59 nM | mild antiproliferative effect | almost by half | 13 nM | efficiently internalized | […] | 65 nM
c(AmpLRGDL) [compound 6] |  | no inhibition |  |  |  | mild antiproliferative effect | stronger inhibitory effect |  |  |  | 
